Most compounds without a hit are left out; they make up all but 5.1% or so of the library.
Hsp90 block – displaces geldanamycin probe from tumor Hsp90. AID 429. inhibition, % at 30 µM. 64,000 compounds, 0.35% hits. P07900. NCI-N417 lysate Hsp90, Cy3B-geldanamycin FP displacement;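 active = inhibition above 50%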
E coli WT exp – E. coli BW25113 growth inhibition, expanded screen | 98,000 compounds, 0.15% hits | OD600 absorbance | growth inhibition, % at 100 µM;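 active = growth inhibition above about 50% at one test dose, limit read from the data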;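 also: growth measured after 20 h incubation at 37 °C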
Ecoli tolC – E. coli tolC mutant growth inhibition; AID 573; E. coli BW25113 tolC mutant growth, OD615; 65,000 compounds, 2.2% hits; growth inhibition, % at 10 µM (by protocol);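 active = growth inhibition at or above a cutoff equal to the mean over every tested compound plus 3 SD, cut at about 60% in these data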;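 also: growth measured after 20 h incubation at 37 °C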
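System: E. coli ΔtolC::kan strain BW25113; Buffer or medium: LB broth supplemented with 50 µg/mL kanamycin; Compound: 10 µM final, single dose; Incubation: bacterial growth with compound for 20 h at 37 °C; Signal: A615 absorbance measurement; Evaluation: growth inhibition in percent.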
BAP1 block – inhibitors of human BAP1 deubiquitinase | Q92560 | recombinant BAP1, Ub-AMC hydrolysis fluorescence kinetic; stronger effect = lower value | calls only at 20 µM | 72,000 compounds, 0.48% hits | AID 436;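 active = activity remaining at or below 50% of control, provided the compound also passes the data quality filters; inactive = the rest, including low values that fail the filters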
M1 ag – M1 muscarinic receptor agonism | CHO-M1 cells, Fluo-4 calcium fluorescence, agonist mode; stronger effect = higher value | B-score at 10 µM | 64,000 compounds, 3% hits;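 active = fluorescence rise, raw or as B-score row- and column-corrected plate score, outside the 99.7% band of its plate's samples, either direction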
M1 antag – antagonists of rat M1 muscarinic receptor; CHO-M1 cells, Fluo-4 calcium, ACh EC80 antagonist mode; stronger effect = lower value; B-score at 10 µM; 64,000 compounds, 3.4% hits; AID 628;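 active = calcium fluorescence response, raw or row-and-column corrected B-score, differing from the plate sample mean either way at a set confidence level, mostly lower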
Target sequence (P08482 whole entry, looked up): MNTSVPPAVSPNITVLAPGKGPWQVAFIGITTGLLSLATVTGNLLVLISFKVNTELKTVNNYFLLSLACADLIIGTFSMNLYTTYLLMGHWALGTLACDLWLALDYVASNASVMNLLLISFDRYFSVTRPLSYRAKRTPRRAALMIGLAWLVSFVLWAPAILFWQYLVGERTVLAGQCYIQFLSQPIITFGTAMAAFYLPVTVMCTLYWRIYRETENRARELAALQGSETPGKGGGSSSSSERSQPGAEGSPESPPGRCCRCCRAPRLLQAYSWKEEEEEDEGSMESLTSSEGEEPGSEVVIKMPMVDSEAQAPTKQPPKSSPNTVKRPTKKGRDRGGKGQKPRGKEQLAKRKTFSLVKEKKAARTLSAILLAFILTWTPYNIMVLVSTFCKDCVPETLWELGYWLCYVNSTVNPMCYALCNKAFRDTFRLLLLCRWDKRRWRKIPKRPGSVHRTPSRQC
Large screens that a line does not name were inactive.

Cc1c(NC(=O)c2ccc(F)cc2)c(=O)n(-c2ccccc2)n1C	none
CCOc1cccc(C2C(C(=O)c3ccc(C)o3)=C(O)C(=O)N2Cc2ccncc2)c1 (stereo not given)	none
Cc1ccc2cccnc2c1[N+](=O)[O-]	none (no result: Hsp90 block, E coli WT exp, Ecoli tolC, M1 ag, M1 antag)
Cn1c(=O)c2c(SCC(=O)N3CCN(c4ccccc4)CC3)nc(C3CC3)nc2n(C)c1=O	M1 ag 4.8, M1 antag -2.3 (no result: E coli WT exp)
COc1ccc(Cc2nn3c(-c4ccccc4OC)nnc3s2)cc1	none
O=C(C1CC1)N1CCc2cc(S(=O)(=O)NCCC3=CCCCC3)ccc21	Ecoli tolC 74
COc1cccc(C(=O)NCC(=O)n2nc(C)cc2C)c1	Hsp90 block 121
CCOc1ccc2cc(C(N)=S)c(=N)oc2c1	none (no result: Hsp90 block, E coli WT exp, Ecoli tolC, M1 ag, M1 antag)
Cc1ccc(-n2c(=O)[nH]cc(C(=O)Nc3ccc4c(c3)OCCO4)c2=O)cc1C	Ecoli tolC 67
CCN(CC)C(=O)c1sc2nc(-c3cccs3)cc(-c3ccc(Cl)cc3)c2c1N	none (no result: Hsp90 block, Ecoli tolC, BAP1 block, M1 ag, M1 antag)
c1ccc(-c2csc(N3CCN(c4ccccn4)CC3)n2)cc1	Ecoli tolC 88
Cc1noc(C)c1CSc1nnc2c(C)cc3ccccc3n12	M1 ag 1.7 (no result: E coli WT exp)
COc1ccc(Cn2c(=O)sc3ccccc32)cc1	Ecoli tolC 61 (no result: M1 ag, M1 antag)
C=CCn1c(SCC(=O)Nc2ccccc2)nc2scc(-c3cccs3)c2c1=O	none (no result: Hsp90 block, Ecoli tolC, BAP1 block, M1 ag, M1 antag)
COC(=O)c1c(NC(=O)CN2CCN(c3ccccc3OC)CC2)c2c(C)cccc2n1C	none
CCc1ccc2nc(NC3=NCN(CCOC)CN3)nc(C)c2c1	none (no result: E coli WT exp)
CCN(CC)C(=O)c1sc2nc(-c3cccs3)cc(-c3cccs3)c2c1N	M1 ag 15 (not shown: E coli WT exp, BAP1 block)
CC(=O)NCCc1ccc(S(N)(=O)=O)cc1	none (no result: Hsp90 block, E coli WT exp, Ecoli tolC, M1 ag, M1 antag)
CC1=C(C(=O)OC2CCCCCCC2)C(c2cccc(O)c2)NC(=O)N1 (stereo not given)	Ecoli tolC 65
COc1ccccc1-c1nnc2sc(COc3ccc(Cl)cc3)nn12	Ecoli tolC 69
CCOc1ccc(C(=O)Nc2ccc3oc(-c4cccc(I)c4)nc3c2)cc1[N+](=O)[O-]	none (no result: Hsp90 block, E coli WT exp, Ecoli tolC, M1 ag, M1 antag)
Cc1cc2nc(NC3=NCN(Cc4cccnc4)CN3)nc(C)c2cc1C	M1 antag -3.2 (no result: E coli WT exp)
O=C1c2[nH]nc(-c3ccccc3O)c2C(c2ccccc2F)N1Cc1ccco1 (stereo not given)	Ecoli tolC 100
O=S(=O)(Nc1nc2ccccc2s1)c1ccc(Br)s1	Ecoli tolC 76 (not shown: BAP1 block)
O=C(COc1cccc2ccccc12)N1CCN(c2ccccc2)CC1	Ecoli tolC 66 (no result: Hsp90 block, BAP1 block)
CCc1sc(NS(C)(=O)=O)nc1-c1ccccc1	none
CCN(c1ccccc1)S(=O)(=O)c1ccc(F)c(C(=O)O)c1	none
CC(=O)[C@@H]1[C@@H]2C(=O)N(Cc3ccccc3)C(=O)[C@@H]2C2c3ccccc3C=CN21 (stereo not given in full)	M1 ag 26
Cc1oc(C(C)(C)C)cc1C(=O)Nc1ccc2c(c1)OCCO2	Ecoli tolC 80
Cc1nn(-c2nc3ccccc3[nH]2)c(N)c1-c1ccccc1	Ecoli tolC 76 (no result: E coli WT exp)
CCOC(=O)c1c(NC(=O)CN(CC)CC)sc2c1CCC2	Ecoli tolC 100
COC(=O)c1sccc1NC(=O)c1csc(C)c1	Ecoli tolC 98
Oc1ccccc1O	Hsp90 block 52 (no result: E coli WT exp, Ecoli tolC, M1 ag, M1 antag)
Nc1[nH]c(=S)ncc1C(=O)O	none (no result: Hsp90 block, E coli WT exp, Ecoli tolC, M1 ag, M1 antag)
CC1CN(c2oc(COc3ccc(Cl)cc3Cl)nc2C#N)CC(C)O1 (stereo not given)	Ecoli tolC 81
COc1ccc(C2C(C(=O)N3CCC(C)CC3)c3ccccc3C(=O)N2C)cc1 (stereo not given)	none (no result: E coli WT exp)
CCOc1ccccc1N1CCN(C(=O)C2c3ccccc3Oc3ccccc32)CC1	none (no result: Hsp90 block, Ecoli tolC, BAP1 block, M1 ag, M1 antag)
COC(=O)c1sccc1NC(=O)c1ccc(Br)s1	none (no result: Hsp90 block, Ecoli tolC, BAP1 block, M1 ag, M1 antag)
O=C(COC(=O)c1ccccc1I)c1ccc(NC(=O)c2ccccc2)cc1	none (no result: Hsp90 block, E coli WT exp, Ecoli tolC, M1 ag, M1 antag)
CCN1C(=O)CSC1=NC1C2CC3CC(C2)CC1C3 (stereo not given)	Ecoli tolC 88 (no result: Hsp90 block, BAP1 block)
Cc1ccc(C(=O)CC23CC4CC(CC(C4)C2)C3)cc1	none (no result: Hsp90 block, E coli WT exp, Ecoli tolC, M1 ag, M1 antag)
CC1=C(C(=O)OCC2CCCO2)C(c2ccc(C)o2)C2=C(CC(c3ccc(N(C)C)cc3)CC2=O)N1 (stereo not given)	M1 ag 5.6
O=C(O)CCCNc1cc(N2CCC3(CC2)OCCO3)c2noc3c2c1C(=O)c1ccccc1-3	M1 ag 6.2
COc1ccc(-c2nnc(NC(=O)c3ccc(S(=O)(=O)N4CCc5ccccc5C4)cc3)o2)cc1	Ecoli tolC 94
Oc1ccc(N=Cc2ccc(O)c(O)c2)cc1	Hsp90 block 93
NC[C@@H]1O[C@H](C23CC4CC(CC(C4)C2)C3)Cc2c1ccc(O)c2O	Hsp90 block 78 (no result: E coli WT exp, Ecoli tolC, M1 ag, M1 antag)
CCOC(=O)c1c(N=c2oc3c(OC)cccc3cc2C(N)=O)sc2c1CCCC2	none (no result: Hsp90 block, E coli WT exp, Ecoli tolC, M1 ag, M1 antag)
C=CCn1c(N)c(C(=O)Nc2ccc(C)c(C)c2)c2nc3ccccc3nc21	none (no result: Hsp90 block, Ecoli tolC, BAP1 block, M1 ag, M1 antag)
CC(=O)N1CCN(c2ccc([N+](=O)[O-])c(N)c2)CC1	none (no result: Hsp90 block, E coli WT exp, Ecoli tolC, M1 ag, M1 antag)
Cc1cccc(C)c1OCC(=O)Nc1sc2c(c1C#N)CCCC2	none (no result: Hsp90 block, E coli WT exp, Ecoli tolC, M1 ag, M1 antag)
N#Cc1nc(COc2ccccc2Cl)oc1N1CCCCCC1	none
C=CCNC(=S)N1CCN(c2ncc3c(=O)c(C(=O)O)cn(CC)c3n2)CC1	E coli WT exp 100 (no result: Hsp90 block, Ecoli tolC, BAP1 block, M1 ag, M1 antag)
O=C(Nc1cc2cccc([N+](=O)[O-])c2oc1=O)c1cccc2ccccc12	none (no result: Hsp90 block, E coli WT exp, Ecoli tolC, M1 ag, M1 antag)
COC(=O)c1sccc1NC(=O)c1ccc(Cl)s1	Ecoli tolC 72
CN(CCO)c1ncnc2nc[nH]c12	M1 antag 0.72
O=C(OCCN1CCCCC1)c1ccc(O)cc1	none
O=C1c2[nH]nc(-c3ccccc3O)c2C(c2ccccc2)N1Cc1ccco1 (stereo not given)	Ecoli tolC 98 (no result: M1 ag, M1 antag)
OC(COc1ccc2ccccc2c1Br)Cn1ccnc1 (stereo not given)	Ecoli tolC 99
Cc1cc(=O)[nH]c(SCC(=O)Nc2ccccc2F)n1	none (no result: Hsp90 block, E coli WT exp, Ecoli tolC, M1 ag, M1 antag)
N#Cc1nc(COc2ccc(F)cc2)oc1N1CCN(Cc2ccccc2)CC1	Ecoli tolC 65
c1ccc(-c2csc(N3CCOCC3)n2)cc1	none (no result: Hsp90 block, Ecoli tolC, BAP1 block, M1 ag, M1 antag)
OC(COc1ccc2ccccc2c1)Cn1ccnc1 (stereo not given)	none
O=C(c1ccc(Cl)cc1)C1C2C(=O)N(c3ccccc3)C(=O)C2C2CCCN21 (stereo not given)	M1 ag 15 (not shown: BAP1 block)
Cc1nnc(SCC(=O)Nc2ccc(Br)cn2)[nH]c1=O	M1 antag 1
